According to ChEMBL document CHEMBL1177875, “Antitumor activity of (-)-alpha-bisabolol-based thiosemicarbazones against human tumor cell lines” (2010):

Legend:
Type in all cases: functional
UACC-62 = assay: Cytotoxicity against human UACC62 cells by sulforhodamine B assay
In short: (§1)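 Growth of the human tumor cell line was read colorimetrically with sulforhodamine B, following the NCI standard protocol, with doxorubicin as positive control. Compounds were tested at four concentrations in 10-fold dilutions (0.25 to 250). Dose-response curves gave GI50 (the concentration for 50% growth inhibition), TGI (total growth inhibition) and LC50 (50% cell death).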

MCF7 = assay: Cytotoxicity against human MCF7 cells by sulforhodamine B assay; conditions: for CC50: read-out: LC50 (the source's name); in short: as §1
[1] = Cytotoxicity against human NCI/ADR cells by sulforhodamine B assay; conditions: NCI/ADR-RES; for CC50: read-out: LC50 (the source's name); in short: as §1
NCI-H460 = assay: Cytotoxicity against human NCI-H460 cells by sulforhodamine B assay; conditions: for CC50: read-out: LC50 (the source's name); in short: as §1
[2] = Cytotoxicity against human PCO3 cells by sulforhodamine B assay; conditions: for CC50: read-out: LC50 (the source's name); in short: as §1
OVCAR-3 = assay: Cytotoxicity against human OVCAR-3 cells by sulforhodamine B assay; conditions: for CC50: read-out: LC50 (the source's name); in short: as §1
HT-29 = assay: Cytotoxicity against human HT-29 cells by sulforhodamine B assay; conditions: for CC50: read-out: LC50 (the source's name); in short: as §1
K562 = assay: Cytotoxicity against human K562 cells by sulforhodamine B assay; conditions: for CC50: read-out: LC50 (the source's name); in short: as §1

SMILES | GI50 (UACC-62) [µM] | TGI (UACC-62) [µM] | GI50 (MCF7) [µM] | TGI (MCF7) [µM] | CC50 (MCF7) [µM] | GI50 [1] [µM] | TGI [1] [µM] | CC50 [1] [µM] | GI50 (NCI-H460) [µM] | TGI (NCI-H460) [µM] | CC50 (NCI-H460) [µM] | GI50 [2] [µM] | TGI [2] [µM] | CC50 [2] [µM] | GI50 (OVCAR-3) [µM] | TGI (OVCAR-3) [µM] | CC50 (OVCAR-3) [µM] | GI50 (HT-29) [µM] | TGI (HT-29) [µM] | CC50 (HT-29) [µM] | also measured
CC1=CC[C@@H]([C@@](C)(O)CCCC(C)(C)NC(=S)N/N=C\c2ccc(Cl)cc2)CC1 | 7.35 | 13.8 | 6.89 | 15.8 | 44.3 | 7.58 | 36.4 | > 100 | 8.72 | > 100 | > 100 | 7.58 | 22.7 | 48.5 | 6.66 | 12.8 | 40.6 | 7.35 | 22.6 | 47.3 | LC50 (50% cell kill) (UACC-62): 40.6 µM; GI50 (K562): 0.04 µM; TGI (K562): 0.73 µM; CC50 (K562): 10.3 µM
CC1=CC[C@@H]([C@@](C)(O)CCCC(C)(C)NC(=S)N/N=C(/C)c2ccccc2)CC1 | 22.4 | 93.3 | 23.6 | 62.9 | > 100 | 0.75 | > 100 | > 100 | 12.6 | > 100 | > 100 | 19.9 | > 100 | > 100 | 14.3 | 59.5 | > 100 | 28.4 | > 100 | > 100 | LC50 (50% cell kill) (UACC-62): > 100 µM; GI50 (K562): 0.01 µM; TGI (K562): 0.07 µM; CC50 (K562): 1.54 µM
CC1=CC[C@@H]([C@@](C)(O)CCCC(C)(C)NC(=S)NN=C(c2ccccc2)c2ccccc2)CC1 | > 100 | > 100 | 36.7 | > 100 | > 100 | 3.31 | > 100 | > 100 | 13.5 | > 100 | > 100 | > 100 | > 100 | > 100 | > 100 | > 100 | > 100 | > 100 | > 100 | > 100 | LC50 (50% cell kill) (UACC-62): > 100 µM; GI50 (K562): 1.94 µM; TGI (K562): 4.19 µM; CC50 (K562): 10.3 µM
CC1=CC[C@@H]([C@@](C)(O)CCCC(C)(C)NC(=S)N/N=C\c2cccc(Cl)c2)CC1 | 7.81 | 18.1 | 7.35 | 19.5 | 45.9 | 7.35 | 31.9 | > 100 | 44.3 | > 100 | > 100 | 11.2 | 37.8 | 57 | 8.27 | 26.5 | 48 | 6.89 | 16.5 | 45.9 | LC50 (50% cell kill) (UACC-62): 42.7 µM; GI50 (K562): 0.03 µM; TGI (K562): 1.06 µM; CC50 (K562): 56.3 µM
COc1cccc2c1C(=O)c1c(O)c3c(c(O)c1C2=O)C[C@@](O)(C(=O)CO)C[C@@H]3O[C@H]1C[C@H](N)[C@H](O)[C@H](C)O1 [DOXORUBICIN] | 0.18 | 0.55 | 0.04 | 1.84 | 46 | 5.99 | > 100 | > 100 | 0.05 | 1.42 | 37.9 | 0.17 | 2.3 | > 100 | 0.07 | 8.11 | > 100 | 0.18 | 46 | > 100 | GI50 (K562): 0.03 µM; TGI (K562): 0.33 µM; CC50 (K562): > 100 µM
CC(C)=CCC[C@](C)(O)[C@@H]1CC=C(C)CC1 [LEVOMENOL] | > 100 | > 100 | > 100 | > 100 | > 100 | > 100 | > 100 | > 100 | > 100 | > 100 | > 100 | > 100 | > 100 | > 100 | > 100 | > 100 | > 100 | > 100 | > 100 | > 100 | GI50 (K562): 6.37 µM; TGI (K562): > 100 µM; CC50 (K562): > 100 µM
